Shown are actives, neighbours in structure and some others; about 5.8% of the full set was active somewhere.
PLK1 inh: human PLK1 kinase inhibitors, primary screen, biochemical, TR-FRET; Serine/threonine-protein kinase PLK1 (Homo sapiens), P53350; recombinant PLK1 kinase, TR-FRET peptide phosphorylation; inhibition, % at 10 µM; 97,000 tested, 0.53% active;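 active means inhibition of 50% or more in the single-concentration screen; inactive means inhibition below 50%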;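 further: 0% = DMSO max control and 100% = H-89 dihydrochloride min control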
Cav3 T inh: Cav3.2 calcium influx blockers – cell-based, Fluo-4 calcium fluorescence, FDSS, MLSMR library, primary screen; Cav3.2-expressing cells; hits give low values; Voltage-dependent T-type calcium channel subunit alpha-1H (Homo sapiens), O95180; B-score at 10 µM; 100,000 tested, 4% active;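 active means single-dose well whose peak fluorescence ratio is a statistical outlier from its plate by either plate-standardised score or position-corrected B-score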
FAK blocker: FAK kinase inhibitors, primary screen, biochemical. Focal adhesion kinase 1 (Homo sapiens), Q05397. biochemical FAK kinase activity assay. inhibition, %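 (tested at 7 µM)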. 97,000 tested, 0.84% active; in the data active means inhibition above about 19%;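 further: 0% = DMSO and 100% = reference compound high control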
HIV Rev-RRE inh: HIV-1 Rev-RRE binding inhibitors, primary screen, biochemical, FRET, protein-RNA interaction; P05866; Rev peptide-RRE RNA binding; inhibition, % at 8 µM; 97,000 tested, 0.79% active;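 active means inhibition above the screen-wide mean plus 3 SD, cut at about 35% in these data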;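 further: 0% = median DMSO wells and 100% = median Neomycin B control wells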
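System: Cy5-labelled duplex RRE RNA binding fluorescein-labelled HIV Rev peptide; Signal: fluorescein-to-Cy5 FRET, 480 nm excitation; Also added: labelled Rev peptide; Compound: one concentration, 8 µM nominal; Buffer or medium: HEPES pH 7.5 salt buffer with EDTA; Read-out: % inhibition of FRET ratio versus controls; Schedule: 5 min preincubation and 15 min binding, 25 °C.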
PLK1 PBD inh: Plk1 polo box domain binding inhibitors, primary screen, biochemical, fluorescence polarization; AID 693, 2007; Plk1 PBD phosphopeptide binding; 97,000 tested, 0.13% active; inhibition, %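 (tested at about 20 µM)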; Serine/threonine-protein kinase PLK1 (Homo sapiens), P53350; in the data active means inhibition above about 34%, passing the limit was not always enough
PTK2B oligo ant: antagonists of Pyk2 self-association, primary screen, Q293 cells, FERM NanoBiT luminescence, HTS. 99,000 tested, 0.83% active. Protein-tyrosine kinase 2-beta (Homo sapiens), Q14289. hits give low values. z-score (the deposit names both 25 µM and 10 µM);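 active means Z-score of -3 or lower, scaled per plate to the spread of control and sample wells; inactive means z-score above -3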;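 further: negative z-score means lost luminescence so less FERM oligomerization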
Numbers without * were called inactive; . = no result given; [ ] = remark or other dose.

SMILES	PLK1 inh	Cav3 T inh	FAK blocker	HIV Rev-RRE inh	PLK1 PBD inh	PTK2B oligo ant
OCCn1c(SCCOc2ccccc2F)nc2ccccc21	-7	-1.2	-1	10	-20	0.49
O=C(Nc1ccc2c(c1)CCC2)c1cc(S(=O)(=O)N2CCN(c3ccccc3)CC2)ccc1Cl	-9	-2.7	0	8	-20	0.82
CCOC(=O)Cc1csc(NC(=O)c2sc3nc4ccc(CC)cc4cc3c2N)n1	-19	0.0075	16	85*[fluorescence artefact?]	1	-0.4
C=CCn1c(SCC(N)=O)nnc1-c1cc(Br)ccc1O	-9	0.88	8	2	18	0.3
Cc1cccc(-c2noc(CN(C(=O)C(c3ccccc3)c3ccccc3)C(C)C)n2)c1	3	-6.7*	0	1	17	.
O=C(CN(c1ccc(Cl)cc1)S(=O)(=O)c1ccccc1)N/N=C/c1ccco1	-13	-6*	0	7	22	0.2
Cc1ccc(C(C)NC(=O)C2CCCO2)cc1C (stereo unspecified)	0	-5.4*	-11	2	-10	-0.13
CC(C)(C)NC(=O)CN(C(=O)Cn1nnc(-c2ccccc2F)n1)c1cccc2c1CCCC2	-24	-3.1*	0	3	-2	-0.66
CN(C)C(=O)c1cn(-c2ccccc2)nc1-c1cccs1	-5	0.008	-1	8	2	-0.32
CCCCCCn1c(N2CCN(c3ccccc3)CC2)nc2c1c(=O)[nH]c(=O)n2C	.	-5.7*	.	.	.	0.06
COc1ccc(OCc2nc(N)nc(Nc3ccc(C)cc3)n2)cc1	-3	-0.98	1	2	3	-0.71
COc1ccc(/C=C2\C(=O)N(c3c(Cl)cc(Cl)cc3Cl)N=C2NC(=O)c2cccc([N+](=O)[O-])c2)cc1	.	.	.	.	.	-3.7*
CS(=O)(=O)N(CC(=O)N1CCN(c2ccccc2F)CC1)C1CCCCC1	-6	.	14	9	10	1.3
CCOC(=O)C1=C(C)NC(C)=C(C(=O)OCC)C1c1cc2ccc(C)cc2[nH]c1=O	0	-5.1*	-2	5	-29	-0.92
CNC(=O)C(=O)NCCc1ccc(Cl)cc1	-2	-0.33	-2	-1	-15	0.43
CCOC(=O)C1=NN(c2ccccc2C)C2=NC(C)=C(C(=O)OC)C(c3cccs3)N12 (stereo unspecified)	1	-6*	3	-2	-8	0.01
O=C(CSc1nnc(CNc2ccc(F)cc2)o1)N1CCCc2ccccc21	.	-5.3*	.	.	.	0.13
Cc1ccc(-n2c(=O)[nH]cc(C(=O)Nc3ccc4c(c3)OCCO4)c2=O)cc1	-1	-0.049	-4	-1	3	-3.1*
CN(c1cccc(NC(=O)c2ccc(Cl)c(S(=O)(=O)Nc3ccccc3)c2)c1)S(C)(=O)=O	-6	-3.8	8	1	-17	-3.9*
Cc1cc(Cl)ccc1OC(C)C(=O)N1CCCN(C(=O)C(C)Oc2ccc(Cl)cc2C)CC1 (stereo unspecified)	-13	-5.4*	0	10	10	0.81
COc1ccc2nc(SCC(=O)N3CCCCCC3)c(C#N)cc2c1	3	-0.77	4	14	-10	-1.8
Cc1ccc(C)c(S(=O)(=O)C(C#N)c2nc3ccccc3nc2N2CCCC2)c1 (stereo unspecified)	-9	-1	2	64*	18	-0.01
CN(C)c1nc(NCc2ccccc2)nc(SCC(=O)Nc2ccc(Cl)c(Cl)c2)n1	-4	-4.1*	7	6	-20	0.51
CNc1nc(SCc2ccc(C)cc2)nc2c1CCCC2	-7	-6*	-1	17	8	-0.66
CCOc1ccc(Nc2nc(NCCN3CCOCC3)nc(OC)n2)cc1	-48	1.4	3	5	-3	0.58
SMILES	PLK1 inh	Cav3 T inh	FAK blocker	HIV Rev-RRE inh	PLK1 PBD inh	PTK2B oligo ant
COc1ccc2cc(/C=C/C(=O)c3ccco3)c(Cl)nc2c1	-4	.	0	15	-30	.
Cc1cc(C)n(C(=O)c2ccc(S(=O)(=O)NCC3CCCO3)cc2)n1 (stereo unspecified)	-13	0.0013	8	3	-10	0.64
CCCNC(=O)c1ccc2c(=O)n3c(-c4ccc(C)cc4)csc3nc2c1	.	0.21	.	.	.	.
Cc1cccc(NC(=O)C2c3ccccc3C(=O)N3CCc4ccccc4C23)n1 (stereo unspecified)	-10	-4.6	0	11	11	-0.8
CC(=O)c1ccc(NC2=C(N3CCOCC3)C(=O)c3ccccc3C2=O)cc1	-9	-0.29	11	4	21	0.63
CCN(CC(=O)Nc1ccc2c(c1)OC(F)(F)O2)Cc1nc2ccccc2c(=O)[nH]1	2	-1.6	1	18	-9	-3.9*
Cc1ccc(C(=O)CC2(O)C(=O)N(CN3CCOCC3)c3ccccc32)cc1 (stereo unspecified)	-16	0.19	-3	2	-27	0.95
COc1ccc(/C=C/c2ccncc2)c2ccccc12	-14	-1.8	2	141*[fluorescence artefact?]	-11	-0.92
CCn1c(CNC(=O)Cc2ccc(OC)cc2)nnc1SCC(=O)Nc1nccs1	-7	-1.6	2	0	1	-1.6
COc1ccc(-c2nnc(N3CCCCC3)c3ccccc23)cc1	9	-4.6*	0	15	0	-1.4
COC(=O)CN1C(=S)N(Cc2ccccc2)C(=O)C1CC(=O)Nc1ccc(Br)cc1 (stereo unspecified)	-9	-3.4	1	18	1	-0.91
CCc1ccc(-c2nc(CSCC(=O)N3CCN(c4ccccn4)CC3)c(C)o2)cc1	2	-6.8*	-1	-3	10	-1.2
Cc1ccccc1OCC(=O)Nc1cccc(NC(=O)c2ccco2)c1	-1	-1.3	-3	11	3	1.2
Cc1nc(SCC(=O)NCc2ccc3c(c2)OCO3)c(C#N)c2c1CCCC2	-4	-4*	1	7	-9	-1.6
O=S(=O)(NCCOCC(F)(F)F)c1ccc2oc3ccccc3c2c1	0	-4.3*	0	15	3	-0.87
COc1cc2cc(C(c3nnnn3C3CCCC3)N3CCCCCC3)c(=O)[nH]c2cc1OC (stereo unspecified)	-16	-0.85	5	58*	-16	0.26
Cc1c(NC(=O)c2ccccc2N(C)S(=O)(=O)c2ccccc2)c(=O)n(-c2ccccc2)n1C	-13	-0.25	2	1	6	0.6
Cc1cccc(NC(=O)Cn2c(=O)n(Cc3ccco3)c(=N)c3c4c(sc32)COC(C)(C)C4)c1	-1	-4.2*	-5	-4	-40	-0.31
O=C(/C=C/c1ccccc1Cl)NCCc1ccccc1	-1	-2	-1	7	2	-1.1
O=C(Nc1cccc(C(F)(F)F)c1)c1ccc(Cn2cc(Br)cn2)o1	0	-7.2*	-1	18	-4	-1.3
